Compound activity from PubChem BioAssay.
Sampled rows, rich in hits. Any-hit rate of the full collection: about 1.9%.
IMP-1 inhibitor: IMP-1 metallo-beta-lactamase inhibitors, primary screen, biochemical, epi-absorbance readout, Pseudomonas aeruginosa enzyme | metallo-beta-lactamase IMP-1 (Pseudomonas aeruginosa) | purified IMP-1, nitrocefin hydrolysis, epi-absorbance fluorescence | inhibition, % at 5.6 µM | actives 0.45% (n = 290,000);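 active means inhibition above the mean plus 3 SD of all compounds in the same screening run, cut at about 4.5% in these data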;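 further: 0% = IMP-1 with DMSO and 100% = DMSO wells lacking enzyme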
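Material – recombinant IMP-1 enzyme, purified · Amount – IMP-1 0.2 nM before substrate addition · Medium – HEPES buffer pH 7.1 with ZnSO4 and Brij 35 · Timing – 25 °C, 15 min preincubation, 25 min reaction · Measured by – plate fluorescence quenching by hydrolysis product, ex 480/em 530 nm · Read-out – percent enzyme inhibition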
VIM-2 inh: VIM-2 metallo-beta-lactamase inhibitors, primary screen, biochemical, epi-absorbance readout, Pseudomonas aeruginosa enzyme | actives 0.89% (n = 290,000) | inhibition, % at 5.6 µM | purified VIM-2, nitrocefin hydrolysis, epi-absorbance fluorescence;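 active means inhibition above the mean of all tested compounds plus 3 SD, cutoff set per screening run, cut at about 7.5% in these data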;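 further: red hydrolysis product quenches plate fluorescence so inhibitors raise well fluorescence; 0% = enzyme with DMSO and 100% = DMSO without enzyme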
SUMO HTRF inh: inhibitors of in vitro SUMOylation cascade, primary screen, biochemical, HTRF, uHTS | HTRF SUMOylation assay, SAE1/SAE2 + UBC9 | inhibition, % at 35 µM | actives 0.36% (n = 290,000); in the data active means inhibition above about 50%, passing the limit was not always enough
Target sequence (P63279 whole entry, looked up): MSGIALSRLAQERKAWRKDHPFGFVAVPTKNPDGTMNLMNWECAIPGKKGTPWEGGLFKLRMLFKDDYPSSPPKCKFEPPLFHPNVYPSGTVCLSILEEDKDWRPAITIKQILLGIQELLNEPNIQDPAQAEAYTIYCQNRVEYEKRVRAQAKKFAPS
CTSL1 counter: Fasciola hepatica cathepsin L1 inhibitors, primary screen, counter-screen for PFM18AAP inhibitor project, biochemical, QFRET, fluorogenic peptide substrate | AID 1906, 2009 | inhibition, % at 5.96 µM | recombinant F. hepatica cathepsin L1, Z-Leu-Arg-MCA fluorescence | actives 0.49% (n = 300,000);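 active means inhibition above the mean of all tested compounds plus 3 SD, set per screening campaign, cut at about 17% in these data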;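 further: 0% = plate median of test compound wells and 100% = 1 µM Z-Phe-Ala-diazomethylketone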
T cell HTS: modulators of CD8 T cell-vesicle binding, primary screen, mouse 2C CD8+ T cells, flow cytometry; response (vesicle binding), % at 7 µM; actives 0.068% (n = 330,000); 2C CD8+ T cell-vesicle binding; stronger effect = lower value;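 active means response, share of CD8 T cells binding vesicles, and their 90th percentile fluorescence all below set limits, cut at about 80% in these data, passing the limit was not always enough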;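 further: values below 100% mean blocked vesicle binding to the CD8+ T cells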
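Test system: purified 2C TCR transgenic mouse naive CD8+ T cells. Probe or stimulus: QL9-peptide-loaded Drosophila micro-vesicles bearing Ld, ICAM-1 and B7-1. Incubation: binding step 1.5 h, 37 °C, antibody labelling 20 min, ice. Measured by: flow cytometry of vesicle-bound cells.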
p-CIP stab down: p/CIP-EGFP fusion destabilizers, primary screen, fluorescence, F442A cells | 16 h | decrease of EGFP signal, % at 10 µM | actives 0.01% (n = 290,000);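 active means EGFP signal decrease of at least 30% at 10 µM or well 3 SD below plate mean, unless failing retest; inactive means the rest, including hits failing retest or dose response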
Active calls of the source: *; i = inactive; . = no result shown.

SMILES | IMP-1 inhibitor | VIM-2 inh | SUMO HTRF inh | CTSL1 counter | T cell HTS | p-CIP stab down
O=C(N/N=C/c1c(O)ccc2ccccc12)c1ccc[n+](CCO)c1 | -5 | -4 | 1 | 20* | 421 | -13
O=C(O)CCc1ccccc1OC(=O)c1ccccc1 | -2 | -3 | -4 | -3 | 236 | 0
COc1ccc(Cn2c3ccc(OC)cc3c3nc4ccccc4nc32)cc1 | 0 | 0 | 42 | 1 | 278 | -16
COc1ccc(-c2cc3c(=O)n(CC(=O)NCCCN4CCC(Cc5ccccc5)CC4)ncn3n2)cc1 | -1 | -3 | 17 | 20* | 577 | -14
Cc1sc(NC(=O)CCl)c(C(=O)c2ccccc2)c1C | 0 | -4 | -6 | 53* | 0 | 3
CC1(C)Cc2c(c(N3CCOCC3)nc3sc4c(NN)ncnc4c23)CS1 | 12* | 0 | 0 | 6 | 421 | -12
O=C(c1cccc(Cl)c1)C1CCCN(S(=O)(=O)c2ccccc2)C1 (stereo not given) | -4 | -2 | 3 | 2 | 316 | -8
Cc1ccc(/C=N/NC(=O)c2cc3c(ccc4ccccc43)o2)o1 | -2 | -5 | 22 | . | . | 1
CSc1nc2[nH]c3c(c2c2ncnn12)CCCC3 | -2 | 11* | -4 | -1 | 322 | 3
CN(C)c1ccc(NC(=O)C2CCCN(S(=O)(=O)c3ccccc3)C2)cc1 (stereo not given) | -3 | 0 | 0 | 1 | 260 | 12
COCCNC(=O)C1CCN(S(=O)(=O)c2c(C)noc2/C=C/c2cccs2)CC1 | -3 | -2 | 12 | 2 | 992 | -8
CCCc1cc(NCCN(C)C)n2c(nc3ccccc32)c1C#N | -4 | 8.3* | 36 | 5 | 161 | -4
O=C(Sc1cccc2cccnc12)c1ccc(F)cc1 | -3 | -6 | -50 | . | . | -19
O=C(Nc1sc2c(c1C(=O)N1CCOCC1)CCCCC2)c1cccnc1 | -1 | 3 | 5 | 19* | 462 | 8
CC(C)(C)Nc1nc(SCc2ccccc2)nc(N2CCOCC2)n1 | -1 | 0 | -1 | 19* | 702 | -10
CCOc1cc(N2CCOCC2)c(OCC)cc1NC(=O)CSc1n[nH]c(N)n1 | -4 | -3 | 14 | 21* | 464 | -26
NC(=O)CSc1nnc2sc3ccccc3n12 | -3 | -1 | 18 | 5 | 79* | 15
COC(=O)c1c(C(=O)OC)c(-c2ccc(OC)cc2)n2c1CCC2 | -4 | 2 | 10 | -2 | 158 | -1
Cc1cc(C)nc(/N=c2/ssnc2Cl)c1 | -4 | -4 | 9 | 22* | 312 | -22
COc1ccc(Cl)cc1NC(=S)NCCSc1ccc(C)cc1 | 1 | 0 | -20 | -2 | 420 | -3
CC(OC(=O)CN1C(=O)NC2(CCCC2)C1=O)c1ccc(F)cc1 (stereo not given) | . | . | . | . | 503 | .
Cc1cccc(C)c1OCC(=O)N=Nc1c(O)[nH]c2ccc(Br)cc12 | -1 | -2 | 59* | 0 | . | -7
COc1ccc(-c2cc(=O)oc3c(C)c(OCC(=O)N(C)C)ccc23)cc1 | -3 | 2 | 18 | 3 | 397 | -5
CC1CCN(c2nc3ccc(C(=O)NCCCN4CCCCC4)cc3s2)CC1 | -7 | 10* | 3 | 2 | 359 | -12
COC(=O)C(Cc1ccccc1)NS(=O)(=O)c1ccc(F)cc1Br (stereo not given) | . | . | 6 | -1 | 824 | 3
Nc1nc(=S)c2ncn([C@@H]3O[C@H](CO)[C@@H](O)[C@H]3O)c2[nH]1 | . | . | . | 0 | i | .
CC(=O)c1ccc(NC(=O)C2C3C=CC(C3=C(c3ccccc3)c3ccccc3)C2C(=O)O)cc1 (stereo not given) | -1 | -2 | 2 | -1 | 357 | 10
[O-]/C(=C(\C(=S)NCc1ccco1)[n+]1ccccc1)c1ccccc1Br | 4.8* | 0 | 14 | 5 | 355 | -5
Oc1ccc(/C=N/N=C/c2ccc(O)c(O)c2)cc1O | -2 | 2 | 31 | 2 | 400 | -14
